30 molecules from ChEMBL document CHEMBL1133447, “Inhibition of protein synthesis by didemnins: cell potency and SAR” (J Med Chem, 2000) can be followed below.

Starred links: 1 amine or outer side, 2 acyl side, 3 side chain; linkers in the order of their positions; H or OH if unused. Positions of bridges follow the written chain, without caps; N, C: chain ends. Non-standard residues stand in square brackets, D forms with d. Residues, ends and D or L forms follow the SMILES beside them. ξ: configuration not given here. *: point of attachment. X1 = CC[C@H](C)[C@@H](N[*:1])[C@@H](O)CC(=O)O[C@H](C(=O)[C@H](C)C(=O)[*:2])C(C)C; Benzoyl(4-benzoyl) = O=C(c1ccccc1)c1ccc(C(=O)*)cc1; X2 = CC[C@H](C)[C@@H](N[*:1])[C@@H](O)CC(=O)[*:2]; Propanoyl(3-(4-MeO-Ph)) = COc1ccc(CCC(=O)*)cc1; NMeY = CN[C@@H](Cc1ccc(O)cc1)C(=O)O; NMeL = CN[C@@H](CC(C)C)C(=O)O; dHica = CC(C)C[C@@H](O)C(=O)O; dNMeL = CN[C@H](CC(C)C)C(=O)O; pGlu = O=C1CC[C@@H](C(=O)O)N1; NMeV = CN[C@H](C(=O)O)C(C)C; Hiv = CC(C)[C@H](O)C(=O)O; NMeA = CN[C@@H](C)C(=O)O; Lac = C[C@H](O)C(=O)O; OBn = c1ccc(CO*)cc1; Ahx = NCCCCCC(=O)O; ξP = O=C(O)C1CCCN1; βAla = NCCC(=O)O

For the assay, the species on record is Oryctolagus cuniculus. As to the kind of experiment: In vitro inhibition of protein synthesis in tobacco mosaic virus mRNA-encoded proteins in rabbit reticulocyte lysate. It is filed as functional. The gist of the method: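 Cell-free translation in rabbit reticulocyte lysate programmed with tobacco mosaic virus mRNA. Protein synthesis was measured as [³⁵S]methionine incorporation into the encoded proteins across a range of inhibitor concentrations, and IC50 was derived from the concentration dependence.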

What is called IC50 is the midpoint of a concentration-inhibition curve. High values mean a need for much substance, low ones inhibition by little substance. Molecule `C[C@@H]1C[C@@H]([C@H](O)CC2CC(=O)NC(=O)C2)C(=O)[C@@H](C)C1` [CYCLOHEXIMIDE] displayed an IC50 of 5 µM. That is a single-digit micromolar value.

Take `COc1ccc(C[C@H]2C(=O)N[C@@H](C)C(=O)N(C)[C@@H]3C(=O)N(C)[C@@H](Cc4ccc(O)c(c4)Oc4ccc(cc4)[C@@H]3O)C(=O)N[C@@H](C)C(=O)N[C@@H](C)C(=O)N2C)cc1` [BOUVARDIN]: the midpoint of inhibition, the IC50, lay at 0.1 µM. Against the preceding molecule, the IC50 is about 50-fold lower.

`COc1ccc(CCC(=O)O[C@H](C)[C@H](NC(=O)[C@H](CC(C)C)N(C)C(=O)[C@@H]2CCCN2C(=O)[C@H](C)O)C(=O)OCc2ccccc2)cc1` (H-[Lac]P[NMeL]T(Propanoyl(3-(4-MeO-Ph)))-OBn) had a half-maximal inhibitory concentration (IC50) of 405 µM.

With `CC[C@H](C)[C@H]1NC(=O)[C@@H](NC(=O)[C@@H](CC(C)C)N(C)C(=O)C2CCCN2C(=O)[C@H](C)O)[C@@H](C)OC(=O)[C@H](CC(C)C)N(C)C(=O)C2CCCN2C(=O)[C@H](CC(C)C)NC(=O)[C@@H](C)C(=O)[C@H](C(C)C)OC(=O)C[C@@H]1O` (stereo not given in full), the half-maximal inhibitory concentration (IC50) came to 9 µM.

In the case of H-ELNFTPNWGT-NH2, the half-maximal inhibitory concentration (IC50) is > 1000 µM.

`C=C(NC(=O)C(=C)NC(=O)c1ccc2c(n1)-c1coc(n1)C(=C)NC(=O)C(=C)NC(=O)c1nc(oc1C)C(=C)NC(=O)C(C(C)(C)O)NC(=O)C(=C)NC(=O)c1nc(oc1C)/C(=C/C)NC(=O)C(C(C)O)NC(=O)c1csc-2n1)C(N)=O` (stereo not given) [BERNINAMYCIN] came in with a half-inhibitory concentration (IC50) of 600 µM.

With `CC(=O)O[C@H](C)[C@H](NC(=O)[C@H](CC(C)C)N(C)C(=O)[C@@H]1CCCN1C(=O)[C@H](C)O)C(=O)OCc1ccccc1` (H-[Lac]P[NMeL]T(Ac)-OBn), it took 276 µM to reach half-maximal inhibition (IC50).

The molecule `CC[C@H](C)[C@H]1NC(=O)[C@@H](NC(=O)[C@@H](CC(C)C)N(C)C(=O)C2C=CCN2)[C@@H](C)OC(=O)[C@H](Cc2ccc(OC)cc2)N(C)C(=O)C2CCCN2C(=O)[C@H](CC(C)C)NC(=O)[C@@H](C)C(=O)[C@H](C(C)C)OC(=O)C[C@@H]1O` (stereo not given in full) gave an IC50 of 4.3 µM.

Molecule `CC(=O)O[C@H]1C[C@@]2(C)[C@@H](C[C@@H](O)[C@H]3[C@@]4(C)CC[C@@H](O)[C@@H](C)[C@@H]4CC[C@@]32C)/C1=C(\CCC=C(C)C)C(=O)O` [FUSIDIC ACID] had a half-maximal inhibitory concentration (IC50) of 400 µM.

Regarding `C/C1=C\[C@H](C)C[C@H](C)OC(=O)C[C@H](c2ccc(O)cc2)NC(=O)[C@@H](Cc2c(Br)[nH]c3ccccc23)N(C)C(=O)[C@H](C)NC(=O)[C@@H](C)C1` [JASPAMIDE], the IC50 is > 500 µM.

Take `CC[C@H](C)[C@@H]1NC(=O)[C@@H]2CCCN2C(=O)[C@@H](CC(C)C)OC(=O)CCNC(=O)[C@H](C)N(C)C(=O)[C@H](C(C)C)N(C)C1=O` (cyclo(I[NMeV][NMeA][βAla][dHica]P)): the IC50 was > 1000 µM.

The molecule `CSCC[C@H](N)C(=O)N[C@@H](CCC(=O)O)C(=O)N[C@@H](Cc1c[nH]cn1)C(=O)N[C@@H](Cc1ccccc1)C(=O)N[C@@H](CCCN=C(N)N)C(=O)N[C@@H](Cc1c[nH]c2ccccc12)C(=O)NCC(=O)O` yielded a half-maximal inhibitory concentration (IC50) of 4 µM.

Turning to `CC[C@H](C)[C@H]1NC(=O)[C@@H](NC(=O)[C@@H](CC(C)C)N(C)C(=O)C2CCCN2)[C@@H](C)OC(=O)[C@H](Cc2ccc(OC)cc2)N(C)C(=O)C2CCCN2C(=O)[C@H](CC(C)C)NC(=O)[C@@H](C)C(=O)[C@H](C(C)C)OC(=O)C[C@@H]1O` (stereo not given in full), the IC50 was 4.3 µM.

Take `CC[C@H](C)[C@H]1NC(=O)[C@@H](NC(=O)[C@@H](CC(C)C)N(C)C(=O)[C@@H]2CCCN2C(=O)[C@H](C)O)[C@@H](C)OC(=O)[C@H](Cc2ccc(OC)cc2)N(C)C(=O)[C@@H]2CCCN2C(=O)[C@H](CC(C)C)NC(=O)[C@H](C(C)C)OC(=O)C[C@@H]1O` (H-[Lac]P[dNMeL]T[X2][Hiv]LP[NMeY](Me); ester 4-C): the IC50 was found to be 1.3 µM.

For `CC[C@H](C)[C@H]1NC(=O)[C@@H](NC(=O)[C@@H](CC(C)C)NC)[C@@H](C)OC(=O)[C@H](Cc2ccc(OC)cc2)N(C)C(=O)C2CCCN2C(=O)[C@H](CC(C)C)NC(=O)[C@@H](C)C(=O)[C@H](C(C)C)OC(=O)C[C@@H]1O` (stereo not given in full), the concentration for half-maximal inhibition (IC50) is 5.4 µM.

For the molecule `CC[C@H](C)[C@H]1NC(=O)[C@@H](NC(=O)[C@@H](CC(C)C)N(C)C(=O)[C@@H]2CCCN2C(=O)[C@H](C)OC(C)=O)[C@@H](C)OC(=O)[C@H](Cc2ccc(OC)cc2)N(C)C(=O)[C@@H]2CCCN2C(=O)[C@H](CC(C)C)NC(=O)[C@@H](C)C(=O)[C@H](C(C)C)OC(=O)C[C@@H]1OC(C)=O`, the IC50 turned out to be 10 µM.

The molecule `CC[C@H](C)[C@H]1NC(=O)[C@@H](NC(=O)[C@@H](CC(C)C)N(C)C(=O)c2ccc(C(=O)c3ccccc3)cc2)[C@@H](C)OC(=O)[C@H](Cc2ccc(OC)cc2)N(C)C(=O)C2CCCN2C(=O)[C@H](CC(C)C)NC(=O)[C@@H](C)C(=O)[C@H](C(C)C)OC(=O)C[C@@H]1O` (stereo not given in full) ({Benzoyl(4-benzoyl)}-[dNMeL]T[X1]L[ξP][NMeY](Me); ester 2-C) displayed a half-maximal inhibitory concentration (IC50) of 4 µM.

For the molecule `CC[C@H](C)[C@H]1NC(=O)[C@@H](NC(=O)[C@@H](CC(C)C)N(C)C(=O)CCCCCNC(=O)c2ccc(C(=O)c3ccccc3)cc2)[C@@H](C)OC(=O)[C@H](Cc2ccc(OC)cc2)N(C)C(=O)C2CCCN2C(=O)[C@H](CC(C)C)NC(=O)[C@@H](C)C(=O)[C@H](C(C)C)OC(=O)C[C@@H]1O` (stereo not given in full) ({Benzoyl(4-benzoyl)-Ahx}-[dNMeL]T[X1]L[ξP][NMeY](Me); ester 2-C), the IC50 was 24 µM.

Consider `CC[C@H](C)[C@H]1NC(=O)[C@@H](NC(=O)[C@@H](CC(C)C)N(C)C(=O)[C@@H]2CCCN2C(=O)[C@H](C)O)[C@@H](C)OC(=O)[C@@H]2CCc3ccccc3N2C(=O)[C@@H]2CCCN2C(=O)[C@H](CC(C)C)NC(=O)[C@@H](C)C(=O)[C@H](C(C)C)OC(=O)C[C@@H]1O`, for which inhibition was half-maximal at 2.7 µM (IC50).

`C=CCOC(=O)N[C@@H](CC(C)C)C(=O)N1CCC[C@H]1C(=O)N(C)[C@@H](Cc1ccc(OC)cc1)C(=O)O[C@H](C)[C@H](NC(=O)[C@@H](CC(C)C)N(C)C(=O)[C@@H]1CCCN1C(=O)[C@H](C)O)C(=O)OCC[Si](C)(C)C` registered an IC50 of 112 µM.

Regarding `COc1ccc(C[C@H]2C(=O)N[C@@H](C)C(=O)N(C)[C@H]3Cc4ccc(cc4)Oc4cc(ccc4OC)C[C@@H](C(=O)N[C@H](C)C(=O)N[C@@H](C)C(=O)N2C)N(C)C3=O)cc1`, the half-maximal inhibitory concentration (IC50) was found to be 0.05 µM.

Regarding `COc1ccc(C[C@@H](C(=O)NCCNC(=O)[C@H](CC(C)C)N(C)C(=O)[C@@H]2CCCN2C(=O)[C@H](C)O)N(C)C(=O)C2CCCN2C(=O)[C@H](CC(C)C)NC(=O)[C@@H](C)NC(=O)OCc2ccccc2)cc1` (stereo not given in full), the concentration for half-maximal inhibition (IC50) came to 275 µM. Against the preceding molecule, the IC50 is about 5500-fold higher.

The molecule `CC[C@H](C)[C@H]1NC(=O)[C@@H](NC(=O)[C@@H](CC(C)C)N(C)C(=O)C2C=CCN2C(=O)OC(C)(C)C)[C@@H](C)OC(=O)[C@H](Cc2ccc(OC)cc2)N(C)C(=O)C2CCCN2C(=O)[C@H](CC(C)C)NC(=O)[C@@H](C)C(=O)[C@H](C(C)C)OC(=O)C[C@@H]1O` (stereo not given in full) had a 50% inhibitory concentration (IC50) of 5.3 µM.

For the molecule `CC[C@H](C)[C@H](NC(=O)[C@H](Cc1ccccc1)NC(=O)[C@H](C)NC(=O)[C@H](CC(=O)O)NC(=O)[C@H](CCCCN)NC(=O)[C@H](CO)NC(=O)[C@@H]1CCCN1C(=O)[C@@H]1CCC(=O)N1)C(=O)NCC(=O)N[C@@H](CC(C)C)C(=O)N[C@@H](CCSC)C(N)=O` [ELEDOISIN] ([pGlu]PSKDAFIGLM-NH2), the IC50 was found to be 500 µM. This IC50 lies about 94-fold higher than the previous one.

Take `COc1ccc(C[C@@H](C(=O)O[C@H](C)[C@H](NC(=O)[C@@H](CC(C)C)N(C)C(=O)[C@@H]2CCCN2C(=O)[C@H](C)O)C(=O)N2CCCCNC(=O)[C@H](C)C(=O)[C@H](C(C)C)OC(=O)C[C@H](O)[C@H]2CC(C)C)N(C)C(C)=O)cc1`: the half-maximal inhibitory concentration (IC50) was > 1000 µM.

The molecule `CC[C@H](C)[C@H]1NC(=O)[C@@H](NC(=O)[C@@H](CC(C)C)N(C)C(=O)CNC(=O)c2ccc(C(=O)c3ccccc3)cc2)[C@@H](C)OC(=O)[C@H](Cc2ccc(OC)cc2)N(C)C(=O)C2CCCN2C(=O)[C@H](CC(C)C)NC(=O)[C@@H](C)C(=O)[C@H](C(C)C)OC(=O)C[C@@H]1O` (stereo not given in full) ({Benzoyl(4-benzoyl)}-G[dNMeL]T[X1]L[ξP][NMeY](Me); ester 3-C) had an IC50 of 4.5 µM.

Molecule `O=C(O)C1=CC(=C(c2ccc(O)c(C(=O)O)c2)c2ccc(O)c(C(=O)O)c2)C=CC1=O` [AURINTRICARBOXYLIC ACID] displayed a 50% inhibitory concentration (IC50) of 10 µM.

Regarding `COc1ccc(C[C@H]2C(=O)O[C@H](C)[C@H](NC(=O)[C@@H](CC(C)C)N(C)C(=O)C3CCCN3C(=O)[C@H](C)O)C(=O)N[C@H](C(C)C)[C@@H](O)CC(=O)O[C@@H](C(C)C)C(=O)[C@H](C)C(=O)N[C@@H](CC(C)C)C(=O)N3CCCC3C(=O)N2C)cc1` (stereo not given in full), the concentration for half-maximal inhibition (IC50) turned out to be 1 µM.

Molecule `COc1ccc(C[C@H]2C(=O)O[C@H](C)[C@H](NC(=O)[C@@H](CC(C)C)N(C)C(=O)[C@@H]3CCCN3C(=O)[C@H](C)O)C(=O)N[C@H](C(C)C)[C@@H](O)CC(=O)O[C@@H](C(C)C)C(=O)[C@H](C)C(=O)N[C@@H](CC(C)C)C(=O)N3CCC[C@H]3C(=O)N2C)cc1` showed an IC50 of 3 µM.

`CC[C@H](C)[C@H]1NC(=O)[C@@H](NC(=O)[C@@H](CC(C)C)N(C)C(=O)C2CCCN2C(=O)[C@H](C)O)[C@@H](C)OC(=O)[C@H](Cc2ccccc2)N(C)C(=O)C2CCCN2C(=O)[C@H](CC(C)C)NC(=O)[C@@H](C)C(=O)[C@H](C(C)C)OC(=O)C[C@@H]1O` (stereo not given in full) came in with an IC50 of 2.5 µM.
